Screens deposited in PubChem BioAssay by several laboratories.
This is a sample that favours compounds with a hit; in the whole collection about 4% have one here.
TAAR1 agonist – agonists of human TAAR1 | Q96RJ0 | CHO RD-HGA16 TAAR1, Fluo-8 calcium fluorescence; vehicle wells 0%, saturating PEA agonist 100% | activation, % at 3 µM | 360,000 compounds, 0.99% hits | AID 624467;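 active means activation above the mean activation of all test compounds in the run plus 3 SD, cut at about 38% in these data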
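Assay system – CHO-derived RD-HGA16 cells with stable Gα16 and human TAAR1 · Compound dosing – one-point dosing at 3 µM (nominal) · Incubation – 17-24 h seeding, 75 min 37 °C dye, 30 min RT · Measured by – kinetic Fluo-8 calcium fluorescence · Control set – DMSO vehicle as 0%, PEA at EC100 as 100% · Repeats – single well for each compound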
TAAR1 antag – human TAAR1 antagonism | Q96RJ0 | CHO RD-HGA16 TAAR1, Fluo-8 calcium fluorescence, antagonist | inhibition, % at 3 µM | 360,000 compounds, 1.5% hits | AID 624466;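 active means inhibition above a per-plate cutoff, the mean inhibition of test compounds on that plate plus 3 SD, cut at about 49% in these data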;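 further: 0% = DMSO plus EC80 beta-PEA response and 100% = DMSO alone without agonist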
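Assay system: RD-HGA16 CHO cells with stable hTAAR1 and Gα16 / Reagent: EC80 β-phenethylamine stimulus / Doses: 3 µM, single point / Timing: dye loading 75 min at 37 °C, then 30 min room temperature / Measured by: Fluo-8 intracellular calcium dye fluorescence, real-time kinetic reads / Controls: vehicle wells and EC80 agonist wells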
MPTP inh – permeability transition pore inhibition; isolated mouse mitochondria, Ca2+ swelling absorbance, 30 min; inhibition, % at 10 µM; 360,000 compounds, 1.4% hits;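 active means inhibition of 50% or more, scaled per plate between neutral and stimulator controls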;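 further: 0% = DMSO wells given calcium and 100% = 1 mM EGTA wells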
DAGLB inh – blocks human DAGLB lipase activity. inhibition, % at 5.17 µM. HEK293T DAGLB membrane lysate, EnzChek fluorogenic substrate. AID 504411. 340,000 compounds, 0.059% hits. Q8NCG7; in the data active means inhibition above about 34%;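 further: 0% = enzyme with vehicle and 100% = wells lacking enzyme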
Target sequence (Q8NCG7 whole entry, looked up): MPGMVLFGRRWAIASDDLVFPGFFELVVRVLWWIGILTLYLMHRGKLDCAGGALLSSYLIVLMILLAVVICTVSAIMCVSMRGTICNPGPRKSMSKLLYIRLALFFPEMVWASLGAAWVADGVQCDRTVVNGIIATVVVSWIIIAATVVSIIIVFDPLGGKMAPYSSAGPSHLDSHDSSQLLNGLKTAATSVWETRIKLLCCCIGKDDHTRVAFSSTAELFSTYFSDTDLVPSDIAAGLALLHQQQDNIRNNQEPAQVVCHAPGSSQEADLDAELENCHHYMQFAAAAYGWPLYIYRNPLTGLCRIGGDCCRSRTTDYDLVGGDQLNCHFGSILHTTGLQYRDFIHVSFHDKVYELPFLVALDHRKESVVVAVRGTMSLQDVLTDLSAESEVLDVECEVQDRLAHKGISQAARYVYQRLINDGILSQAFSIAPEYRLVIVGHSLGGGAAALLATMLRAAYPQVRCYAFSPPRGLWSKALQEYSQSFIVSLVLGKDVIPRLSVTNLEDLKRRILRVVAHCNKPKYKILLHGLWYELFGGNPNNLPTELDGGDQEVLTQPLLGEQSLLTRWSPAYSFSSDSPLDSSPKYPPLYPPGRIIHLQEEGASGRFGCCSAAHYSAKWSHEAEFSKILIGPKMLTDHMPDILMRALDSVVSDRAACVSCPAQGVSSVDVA
GPR7 antag – blocks human GPR7 receptor signaling. P48145. GPR7-expressing cells, fluorescence antagonist assay. inhibition, % at 4.4 µM. 290,000 compounds, 1.1% hits. AID 1861; in the data active means inhibition above about 16%, passing the limit was not always enough;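 further: cells stimulated with the agonist NPW; 0% = agonist with vehicle and 100% = vehicle without agonist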
TAAR1 ag conf – human TAAR1 agonism, confirmed. shares compounds with TAAR1 agonist. activation, % at 3 µM. 2,400 compounds, 82% hits. CHO RD-HGA16 TAAR1, Fluo-8 calcium fluorescence; scaled: DMSO 0%, maximal phenethylamine 100%;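 active means activation above a cutoff set at the run's mean compound activation plus 3 SD, cut at about 39% in these data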
Ga16 nonsel ag – nonselective agonist in parental cells, TAAR1 agonist counter-screen; shares compounds with TAAR1 agonist; CHO-Ga16 parental, Fluo-8 calcium fluorescence; normalized to maximal ATP response, DMSO zero; activation, % at 3 µM; 2,400 compounds, 50% hits; AID 651787;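 active means activation above the run cutoff, the mean activation over all tested wells plus 3 SD, cut at about 12% in these data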;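 further: 0% = DMSO wells and 100% = maximal ATP response on the peak over basal ratio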
TAAR1 desens – TAAR1 response desensitization, agonist counter-screen; shares compounds with TAAR1 agonist; CHO RD-HGA16 hTAAR1, Fluo-8 calcium, beta-PEA response inhibition; inhibition, % at 3 µM; 2,400 compounds, 46% hits; AID 651951;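 active means inhibition above the run cutoff, the mean inhibition of all test compounds plus 3 SD, cut at about 49% in these data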;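 further: beta-PEA stimulus applied at its EC80; loss of beta-PEA calcium signal after compound pretreatment read as receptor desensitization; 0% = DMSO with beta-PEA at EC80 and 100% = DMSO alone without agonist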
Ga16 antag count – nonselective Ga16 antagonist in TAAR1 agonist counter-screen. shares compounds with TAAR1 agonist. CHO-Ga16 ATP-induced calcium, Fluo-8 fluorescence. inhibition, % at 3 µM. 2,400 compounds, 39% hits;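 active means inhibition above the plate's mean compound inhibition plus 3 SD, computed per plate, cut at about 22% in these data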;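 further: 0% = EC80 ATP with DMSO and 100% = DMSO wells without ATP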
* hit, by the source's call; · = no result given.

SMILES	TAAR1 agonist	TAAR1 antag	MPTP inh	DAGLB inh	GPR7 antag	TAAR1 ag conf	Ga16 nonsel ag	TAAR1 desens	Ga16 antag count
N#Cc1c(C(F)(F)F)cc(-c2ccc(F)cc2)[nH]c1=O	2	6	4	8	-3	·	·	·	·
O=C(NCCCN1CCCC1=O)c1cc(-c2ccc(F)cc2)nc2ccccc12	10	33	0	-1	·	·	·	·	·
COC(=O)c1ccc(COc2ccc(-c3nn[nH]n3)cc2)cc1	51*	17	0	-1	-11	16	11	10	7
COc1ccc(NC(=O)c2cc(C3CCCCN3C(=O)c3ccc4c(c3)CCO4)on2)c(C)c1 (centres undefined)	3	-2	1	·	·	·	·	·	·
COc1cc(OC)cc(C(=O)NC(=S)NNC(=O)Cc2cccs2)c1	80*	16	0	1	-1	56*	37*	28	16
CCOC(=O)c1c(C)[nH]c(C)c1C(=O)COC(=O)c1ccccc1O	10	21	1	-1	-2	·	·	·	·
O=[N+]([O-])c1cccc(-c2c(-c3ccccc3)ncc3cc(F)ccc23)c1	11	45	1	-3	·	·	·	·	·
O=C1c2cccc3cccc(c23)C(c2nc3ccccc3[nH]2)N1C1CC1 (centres undefined)	4	-5	0	·	·	·	·	·	·
COc1cc(C=NCC2OCCc3ccccc32)cc(OC)c1 (centres undefined)	·	·	1	1	-8	·	0	·	9
Cc1nc(N)c2c(Cc3cccc4ccccc34)nn(C(C)(C)C)c2n1	47*	-22	0	-6	·	41*	7	-13	-14
CCOC(=O)Cc1nnc2c(Nc3ccc(C)cc3)nc3nonc3n12	6	-7	12	0	1	·	·	·	·
CC(=O)c1cccc(NC(=O)N2CCc3ccccc3C2)c1	56*	19	-2	-4	-9	62*	5	24	18
Cc1c(CC(=O)NCC(=O)NCC(=O)N[C@@H](Cc2ccccc2)C(=O)O)c(=O)oc2c(C)c(O)ccc12	0	-9	-1	·	·	·	·	·	·
COc1ccc(Cc2nnc(NC(=O)CSc3ccccc3)s2)cc1	49*	50*	0	2	-1	8	0	3	7
Cc1cccc(N2CCN(C(=S)Nc3ccc4nc(N5CCN(C)CC5)cc(C)c4c3)CC2C)c1 (centres undefined)	93*	85*	2	1	7	103*	44*	94*	35*
CCCCC#Cc1cncc(C(=O)NN)c1	-1	-23	1	-12	-15	·	·	·	·
Cn1c(=O)cc(Nc2ccc(Cl)cc2)[nH]c1=O	48*	8	-1	3	-10	67*	0	44	13
COc1cccc(C(=O)Nc2ccc(NC(=O)Cc3ccccc3)cc2)c1	82*	42	1	0	-15	102*	23*	67*	14
Cc1nccn1-c1ccc(NC(=O)[C@H]2O[C@@H](n3ccc(N)nc3=O)[C@H](O)[C@@H]2O)cc1	5	-15	0	·	·	·	·	·	·
COc1ccc(Cl)cc1NC(=O)Cn1c(C)csc1=O	0	-9	-1	3	·	·	·	·	·
CC1CCN(CCCOc2ccc(OCc3ccccc3)cc2)CC1	59*	18	9	4	9	41*	24*	21	23*
Nc1nc(Nc2cccc(F)c2)nc2ccccc12	98*	82*	1	-1	-10	91*	5	94*	6
C[C@H]1[C@H](c2ccccc2)Oc2cccc(NCCc3ccccc3)c2S(=O)(=O)N1Cc1cccc(F)c1	61*	7	·	·	·	41*	4	2	3
CC1CCc2c(sc(NS(=O)(=O)c3ccccc3)c2C(=O)OC(C)C)C1 (centres undefined)	43*	17	0	-2	-11	24	19*	26	26*
Cc1cc(C(C)(C)CC(C)(C)C)ccc1OCCOCC[N+](C)(C)Cc1ccccc1	81*	75*	9	4	·	69*	66*	45	67*
SMILES	TAAR1 agonist	TAAR1 antag	MPTP inh	DAGLB inh	GPR7 antag	TAAR1 ag conf	Ga16 nonsel ag	TAAR1 desens	Ga16 antag count
CCOc1ccc(-c2c(C(=O)N/N=C/c3ccc(Cl)cc3)nnn2-c2nonc2N)cc1	107*	26	-1	-1	-22	113*	70*	45	13
COc1cccc(C(=O)N[C@@H](Cc2cccnc2)C(=O)N2CCC[C@H]2C(=O)NCCc2ccccc2Cl)c1	67*	71*	·	·	·	83*	9	93*	10
O=C(CNS(=O)(=O)c1ccc(F)c(Cl)c1)NCCc1ccccc1	45*	-26	0	-1	-2	65*	8	13	-1
O=C(O)c1ccc(N/N=C/C(Br)=C/c2ccccc2)cc1	122*	60*	1	3	-1	33	19*	34	21
Cn1c(N/N=C\c2cccc(O)c2)cc(=O)n(C)c1=O	52*	7	-1	1	5	77*	1	15	5
N#C/C(=C\c1coc2ccc(O)cc2c1=O)C(=O)Nc1nc2ccccc2s1	480*	104*	41	-95	-4	316*	295*	102*	95*
COC(=O)[C@H](Cc1ccccc1)NC(=O)[C@H]1O[C@@H](n2cnc3c(=O)[nH]c(N)nc32)[C@H](O)[C@@H]1O	1	-28	·	·	·	·	·	·	·
CC(C)CC1C(=O)N(Cc2cn(CCC3OCCO3)nn2)CCS(=O)(=O)N1Cc1ccc(-c2ccccc2)cc1 (centres undefined)	11	32	1	0	·	·	·	·	·
O=[N+]([O-])c1ccccc1C=NNc1ccccc1	0	-5	1	15	·	·	·	·	·
CC(C)(C)NC(=S)NNC(=O)[C@H]1C[C@@H]1c1ccccc1	0	-3	3	-2	-16	·	·	·	·
